Screening data from PubChem.
STAT1 inh: reduces IFN-gamma driven STAT1 reporter signal; NIH 3T3 STAT1-luciferase reporter, luminescence; inhibition, % at 5.5 µM; 200,000 compounds, 0.35% hits;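 active means inhibition above a set limit, the mean inhibition across all tested compounds plus 3 SD, cut at about 34% in these data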;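 further: 0% = IFN-gamma with DMSO and 100% = IFN-gamma with 300 µM nifuroxazide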
APP 5'UTR act: APP 5'UTR luciferase reporter activation; SH-SY5Y APP 5'UTR luciferase reporter, luminescence; zero percent = DMSO vehicle wells; activation, % at 2 µM; 190,000 compounds, 1% hits;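 active means activation above a set limit, based on mean plus 3 SD of controls, cut at about 140% in these data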
STAT1 act: STAT1 signaling activation. activation (% of control), % at 5.5 µM. 200,000 compounds, 2.6% hits. NIH 3T3 STAT1-luciferase reporter, IFN-gamma, luminescence; 100% = IFN-gamma alone, no compound;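 active means activation above the screen-wide mean activation plus 3 SD, cut at about 130% in these data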;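 further: raw ratio to IFN-gamma control signal so 100% means no change and 0% no light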
STAT3 blocker: inhibitors of IL-6 induced STAT3 signaling | inhibition, % at 5.5 µM | 190,000 compounds, 0.89% hits | U3A cells, IL-6 STAT3-luciferase reporter, luminescence; host cell line lacks STAT1;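 active means inhibition above the mean inhibition across all screened compounds plus 3 SD, cut at about 44% in these data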;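 further: 0% = DMSO only wells and 100% = 100 µM nifuroxazide control wells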
NF-kB expr up: NF-kB expression increase, human neuronal cells. NF-kB reporter expression; hits give high values. fold change at 12.5 µM. 190,000 compounds, 1.6% hits. AID 1239; in the data active means fold change above about 3.3
STAT3 act: STAT3 signaling activation. 190,000 compounds, 0.91% hits. U3A cells, IL-6 STAT3-luciferase reporter, luminescence; 100% = signal with IL-6 EC80 alone. activation (% of control), % at 5.6 µM;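 active means activation above the screen-wide mean of compound activation plus 3 SD, cut at about 130% in these data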;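 further: 0% = background luminescence of wells with medium and substrate only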
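Test system: Human STAT1-deficient U3A cells with stable STAT3-luciferase reporter | Also added: Interleukin-6, 33 ng/mL | Timing: Compound pre-incubation 1 h before IL-6, then 6 h stimulation at 37 °C | Technique: Luciferase reporter luminescence | Read-out: Percent of IL-6-only median luminescence | Benchmarks: IL-6-only wells as 100% reference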
Active calls of the source: *; / = no result given. Compounds with a hit are over-represented: about 5.1% of the library has one in this group of screens.

SMILES	STAT1 inh	APP 5'UTR act	STAT1 act	STAT3 blocker	NF-kB expr up	STAT3 act
COC(=O)Cc1ccc(NC(=O)c2ccc(C)c(C)c2)cc1	-36	21	133*	8	3.9*	96
C=CCn1c(O)c(C=Nc2ccccc2)sc1=S	-33	39	129*	0	1.6	102
OC(CNCc1ccccc1Cl)C(F)(F)F (configuration not stated)	-1	32	99	16	1.1	95
CC1(C)CC(=O)C2=C(C1)N(c1cccnc1)C(N)=C(C#N)C2c1cccs1 (configuration not stated)	1	5	99	4	0.78	100
O=c1c2cc(-c3ccccc3)sc2ncn1-n1cccc1	-32	53	129*	16	1.9	92
O=C(Cn1cnc([N+](=O)[O-])c1)NC1CCCC1	-1	7	101	0	1.3	103
COC(=O)c1cc(NC(=O)/C=C/c2ccccc2)ccc1O	-38	56	133*	-2	2	104
COc1ccc2cc(CO)c(Cl)nc2c1	-15	-1	114	1	1.8	99
O=C(Nc1nccs1)c1ccc(-c2cccc([N+](=O)[O-])c2)o1	-50	59	143*	15	1.4	92
O=C1C(C=NCc2cccnc2)=C(O)c2ccccc21	-33	15	130*	1	2.8	103
CN(c1ccc(F)cc1)S(=O)(=O)c1ccc(Cl)c(C(=O)OCC(=O)NCc2ccco2)c1	3	8	98	-6	1.1	105
O=C(NN=C1C2CC3CC1CC(Cl)(C3)C2)c1ccccn1	-24	159*	121	-7	1.6	107
COc1ccc(C(=O)Nc2ccc([N+](=O)[O-])cn2)c(OC)c1	-53	143*	148*	1	4.4*	101
COCC(=O)Nc1nc2ccccc2s1	-21	7	120	-11	1.9	109
CCc1cc2c(Sc3nc4ccccc4s3)ncnc2s1	-46	-21	142*	-80	0.69	178*
CC(=O)Nc1ccc(-c2nc3c(C)cccc3[nH]2)cc1	-32	169*	130*	-19	3.8*	118
COc1ccc(OC)c(Nc2ncnc3sc(-c4ccccc4)cc23)c1	-1	8	101	-10	1.5	107
O=C(NC(=O)c1ccccc1)NC1(C(F)(F)F)OCCO1	-39	97	135*	-16	4.2*	119
O=C(COc1cc(F)ccc1[N+](=O)[O-])Nc1cccc(Br)c1	-33	40	129*	17	1.3	90
c1ccc(-c2noc(-c3cccnc3)n2)cc1	-58	80	150*	3	3.4*	97
CCC(=O)Nc1cnc(NC(=O)c2cccc(F)c2)cc1C	-46	81	142*	3	2.8	97
O=C(c1ccco1)n1c(=S)nc2ccccn21	-48	87	144*	1	5.4*	106
CCCCC(=O)N/N=C(/C)C1=C(C)C(C)(C)OC1=O	0	12	99	9	1.1	95
Clc1nnc(NN=C2CCCC2)c2ccccc12	-8	25	108	-25	1.1	126
Cc1ccc(NCc2nnc(SC(C)C(=O)N/N=C/c3ccc(C)o3)n2-c2ccccc2)cc1 (configuration not stated)	16	-3	86	-10	1.1	109
SMILES	STAT1 inh	APP 5'UTR act	STAT1 act	STAT3 blocker	NF-kB expr up	STAT3 act
CCOc1ccc(NS(=O)(=O)c2ccc(NC(=O)c3cccnc3)c(OC)c2)cc1	-6	-12	104	-7	0.93	107
Cc1[nH]nc(Nc2ccccc2)c1[N+](=O)[O-]	-5	12	104	14	2	95
COc1ccc(C(=O)Nn2c(SCC(=O)N3CCC(C)CC3)nc3ccccc3c2=O)cc1	64*	31	42	88*	0.82	31
Cc1nc(C)c(Cc2ccccc2Cl)c(=O)[nH]1	-3	6	103	-9	0.99	106
COC(=O)c1oc2ccccc2c1NC(=O)/C=C/C(=O)O	3	8	97	-6	1.6	108
COC(=O)[C@@]1(Cc2ccc(F)cc2)[C@H]2c3cc(C(=O)N(C)C)n(Cc4ccc(OC(F)(F)F)cc4)c3C[C@H]2CN1C(=O)c1ccccc1	11	-2	90	-4	0.76	101
N#Cc1cc2c(nc1SCC(=O)Nc1nccs1)CCCCC2	-25	195*	123	22	2.2	84
[O-]/[N+](=C/c1ccc(F)cc1)c1ccc(Cl)cc1	-15	39	114	-17	4*	120
CCN(CC)c1ccc(C=Nc2ccccc2)c(O)c1	-6	-4	102	-2	1.2	104
Cc1ccc(N2CCOCC2)c2c1C(=O)c1ccccc1C2=O	-3	-12	102	0	0.97	100
Cc1cccn2c(N)c(-c3ccccc3)nc12	-2	18	102	-35	1.3	134*
CCN(CC)c1ccc2c(c1)OC(N)=C(C#N)C2c1cccnc1 (configuration not stated)	13	-94	88	0	3.5*	106
Cc1ccc(C)c(-n2c(-c3csc(C)c3C)n[nH]c2=S)c1	6	7	94	-1	1.3	105
Cc1ccc(NC(=O)Cn2ccc([N+](=O)[O-])n2)cc1Cl	0	-8	99	22	0.9	84
O=[N+]([O-])c1cc(/C=N/O)ccc1Oc1ccccc1Cl	-37	41	131*	-15	1.9	122
CCOC(=O)c1cc(C#N)c(SCc2ccc(C#N)cc2)nc1C	-4	-10	104	-36	1.2	136*
CCOc1ccc(NC(=O)/C=C/c2ccccc2)c([N+](=O)[O-])c1	-34	42	131*	-13	2.2	110
O=C1c2cccc3c([N+](=O)[O-])ccc(c23)C(=O)N1Cc1cccnc1	-6	-82	106	4	3.8*	104
O=C(CCC(=O)Nc1ccccc1)NNC(=O)c1cccs1	3	13	97	-3	1	109
C(=N\NC1=Nc2cccc3cccc1c23)/c1ccccc1	-89	-31	180*	-49	1.6	144*
FC(F)(F)c1ccccc1NC(=S)N/N=C1\CC2CC=CC12 (configuration not stated)	12	-85	89	2	1.1	100
CSc1ccc(/C=N/Nc2ccc(Cl)c(C(=O)O)c2)cc1	-7	139*	107	-5	12*	105
Nc1ccc(OCc2ccccc2)cc1	-17	15	116	3	1.7	105
